# Measurements taken from publication PMC4277744 (European journal of medicinal chemistry, 2014).
# Where two headings read alike, the source gives them in different places.
# How the values were obtained:
# [1] = Stability of ninhydrin adduct in aqueous buffer monitored by 1H NMR; type: physicochemical; conditions: after one hour, pH 8, D2O, 10 mM phosphate buffer
# [2] = cited from earlier work
# HeLa cell [3] = test: HeLa cell viability assay; conditions: after 48 h
# CH1 domain of p300 = CH1 domain of p300 (Homo sapiens, UniProt Q09472); test: Fluorescence-based assay for release of Zn; type: biochemical; conditions: high basal levels of Zn(II), poorer resolution
# Chain of CH1 domain of p300 (Q09472 331-417 limits assumed): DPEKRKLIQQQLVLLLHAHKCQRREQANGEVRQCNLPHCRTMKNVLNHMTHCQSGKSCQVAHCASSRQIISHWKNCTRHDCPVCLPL
# [4] = biological target: T1, catalytic domain of KDM4A (Homo sapiens, UniProt O75164); test: Fluorescence-based; type: biochemical; conditions: FluoZin-3 dye measures unbound zinc; ebselen positive control
# T1 sequence (O75164 142-308 limits assumed): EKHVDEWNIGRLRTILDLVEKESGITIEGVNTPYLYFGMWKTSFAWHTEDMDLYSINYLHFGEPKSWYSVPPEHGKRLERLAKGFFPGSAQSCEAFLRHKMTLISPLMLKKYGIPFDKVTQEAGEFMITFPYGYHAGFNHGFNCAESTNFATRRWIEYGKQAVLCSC
# [5] = biological target: HIF-1α (785-826)/p300 CH1 domain (323-423) (Homo sapiens, UniProt Q09472); test: ELISA competition assay for disrupting HIF-1α/p300 binding; conditions: read-out: IC50, HIF-1α/p300 interaction, 1% DMSO
# Chain of HIF-1α (785-826)/p300 CH1 domain (323-423) (Q09472 323-423): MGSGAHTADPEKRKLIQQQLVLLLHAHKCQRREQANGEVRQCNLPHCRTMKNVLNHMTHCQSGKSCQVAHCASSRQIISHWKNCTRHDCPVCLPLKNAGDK
# Method in brief: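 Assay wells held 1% DMSO. Each determination ran in triplicate and is reported with ±SD.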
# HeLa cell [6] = test system: HeLa cell
# p300 CH1 (Homo sapiens) = p300 CH1 (Homo sapiens) (UniProt Q09472); conditions: cited from earlier work
# Chain of p300 CH1 (Homo sapiens) (Q09472 331-417): as the sequence (Q09472 331-417 limits assumed) above
# Chain of HIF-1α C-TAD (Q16665 783-826): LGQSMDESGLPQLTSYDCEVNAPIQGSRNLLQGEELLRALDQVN
compound,measurement,setting,value
"O=C(NC1(O)C(=O)c2ccccc2C1=O)c1ccccn1 [compound 5, N-(2-Hydroxy-1,3-dioxo-2,3-dihydro-1H-inden-2-yl)picolinamide]",hydrolysis to picolinamide and ninhydrin 23,[1],80%
"O=C1c2ccccc2C(=O)c2ccccc21 [compound 7, anthraquinone]",half wave potential (E1/2),[2],-1.26 V
"O=C1C=CC(=O)c2ccccc21 [compound 8, naphthoquinone]",cytotoxicity in HeLa cell viability assay,HeLa cell [3],significant dose-dependent cytotoxicity
same,Zn(II) ion release from CH1 domain of p300,CH1 domain of p300,dose- and time-dependent increases in fluorescence
same,half wave potential (E1/2),[2],-1.03 V
same,Zn(II) ion ejection from KDM4A,[4],caused Zn(II) ion loss
"c1ccc(SSc2ccccn2)nc1 [compound 13, Dipyridyldisulfide]",IC50,[5],~100 µM
"O=C(NC1(O)C(=O)c2ccccc2C1=O)c1cccnc1 [compound 16, N-(2-Hydroxy-1,3-dioxo-2,3-dihydro-1H-inden-2-yl)nicotinamide]",Zn(II) ion ejection from KDM4A,[4],caused Zn(II) ion loss
"O=C(NN1C(=O)c2ccccc2C1=O)c1ccccc1 [compound 21, N-(1,3-Dioxoisoindolin-2-yl)benzamide]",cytotoxicity in HeLa cell viability assay,HeLa cell [6],not cytotoxic
"O=C1c2ccccc2C(=O)C1(O)O [compound 23, ninhydrin]",Zn(II) ion release from CH1 domain of p300,CH1 domain of p300,dose- and time-dependent increases in fluorescence
same,cytotoxicity in HeLa cell viability assay,HeLa cell [6],significant dose-dependent cytotoxicity
same,Zn(II) ion ejection from KDM4A,[4],caused Zn(II) ion loss
HIF-1α C-TAD (from UniProt Q16665),Kd,p300 CH1 (Homo sapiens),0.007 µM
